Among all 330,000 compounds or so, about 350 (0.11%) were called active.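 Rule for the calls: active = activation above the mean of all tested compounds plus 3 SD (cut at about 21% in these data); inactive = the rest.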 The entries come from a sample that favours actives as a whole.
target: Caspase-3 (Homo sapiens) (UniProt P42574); test: procaspase-3 enzyme activation – biochemical, absorbance, PC-3 D3A mutant, single concentration, primary screen (AID 463141); details: recombinant procaspase-3 D3A, Ac-DEVD-pNA absorbance 405 nm; at 8.5 µM; active compounds read high;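 note: 0% = DMSO alone and 100% = DMSO wells spiked with extra 5 µM PC-3 D3A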
How it was run: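 assay system = Procaspase-3 D3A mutant | signal = absorbance at 405 nm, 0 and 120 min | times = 1 h preincubation plus 2 h reaction at 25 °C | repeats = single replicate | read-out = % activation between DMSO and enzyme-spiked controls | medium = Zinc-free HEPES saline buffer with Triton X-100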

Chain of Caspase-3 (Homo sapiens) (P42574 whole entry D9A/D28A/D175A): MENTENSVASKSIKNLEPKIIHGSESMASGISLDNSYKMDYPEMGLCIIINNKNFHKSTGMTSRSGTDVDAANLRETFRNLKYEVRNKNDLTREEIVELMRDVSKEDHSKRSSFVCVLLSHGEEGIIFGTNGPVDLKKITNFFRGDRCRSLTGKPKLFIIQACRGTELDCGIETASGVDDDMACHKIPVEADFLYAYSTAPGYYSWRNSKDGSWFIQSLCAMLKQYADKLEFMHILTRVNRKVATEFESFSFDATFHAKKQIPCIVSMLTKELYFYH

activation, inactive:
COC(CCN(C)C)(c1ccccc1)c1ccccc1 -2.83%
CN(CC(=O)NC1CCN(Cc2ccccc2)CC1)S(=O)(=O)c1ccc(Cl)s1 5.81%
Cc1ccc(Cl)cc1NC(=O)C1CCN(S(C)(=O)=O)CC1 -5.8%
COc1ccccc1CN(C)c1nnnn1-c1ccccc1 9.63%
C=CCNC(=O)C1CC2c3ccccc3C1c1ccccc12 (configuration not stated) 5.82%
C[C@H](CO)N1C[C@H](C)[C@@H](CN(C)S(=O)(=O)c2ccc(F)cc2)Oc2ccc(NC(=O)CCC(F)(F)F)cc2C1=O 7.71%
NC(=O)C1CC=CCC1C(=O)OCC(Cl)=C(Cl)Cl (configuration not stated) -0.01%
N#Cc1ccc(C2N=C(c3ccccc3)NO2)cc1 (configuration not stated) -2.62%
CSc1ccc(/C=C/C(=O)NC23CC4CC(CC(C4)C2)C3)cc1 2.05%
Cc1ccc(-c2nc(SCC(=O)Nc3ccccc3OC(F)F)c3c(C)c(C(=O)O)sc3n2)cc1 -2.33%
CCOc1ccc(S(=O)(=O)NCCSc2ccccc2)cc1 -4.36%
O=C(NCCS(=O)(=O)c1ccc(Br)cc1)c1ccccc1Cl 3.23%
CCOc1ccc2c(c1)cc(CN(C(=O)CC)C1CCCCC1)c1nnnn12 0.4%
O=C(CCN1CCN(C/C=C/c2ccccc2)CC1)Nc1ccccc1Cl 8.05%
O=C(COc1ccccc1Cl)N1N=C(c2cccs2)CC1c1ccco1 (configuration not stated) 4.79%
COc1ccc(S(=O)(=O)Nc2ccccc2C(=O)N2CCCC2)cc1C 9.9%
O=C(NC1(C(F)(F)F)N=C2SCCN2C1=O)c1ccco1 (configuration not stated) 1.41%
CN1CCCN(C(=O)C2CCCCC2)CC1 5.38%
CCN(Cc1ccccc1)S(=O)(=O)c1cc(C(=O)O)ccc1OC 5.66%
O=C(CC(NC(=O)c1ccccc1)c1ccccc1)Nc1ccc(F)c(F)c1 (configuration not stated) 5.87%
CN(CCc1ccccn1)C(=O)c1ccc(OC2CCN(CCc3ccccc3)CC2)cc1 -3.49%
Cc1ccc(S(=O)(=O)NNC(=S)NC(C)(C)C)cc1 9.08%
COc1ccccc1C(=O)N1CCN=C1SCc1cccnc1 -6.62%
Cc1cccc(N=Nc2c(O)[nH]c3ccc(F)cc23)c1 12.6%
O=C1[C@H]2[C@@H](c3ccc(F)cc3)N3C(=O)N(c4ccc(C(F)(F)F)cc4)C(=O)[C@@]3(Cc3ccccc3)[C@H]2C(=O)N1C1CCCCC1 5.91%
CCOc1ccc2c(=O)c(-c3ccc4c(c3)OCCCO4)c(C)oc2c1 -0.35%
CC1=C(C(=O)OC(C)(C)C)C(c2ccc(Br)cc2)NC(=O)N1CCCC(=O)O (configuration not stated) 1.2%
CCN(CC)S(=O)(=O)c1ccc(N2CCN(C)CC2)c(NC(=O)Nc2ccccc2F)c1 4.2%
CCCC(=O)Nc1nc2ccc(NC(=O)c3c(F)c(F)c(OC)c(F)c3F)cc2s1 8.06%
CC(=O)N1Cc2ccccc2CC1C(=O)O (configuration not stated) 2.69%
Oc1ccc(-c2onc3ccc(Cl)cc23)cc1 -12.8%
CCOc1ccccc1CN1CCN(C2CCC2)CC1CCO (configuration not stated) 8.07%
O=C(NCc1ccccc1)[C@@H]1CSC2c3ccccc3C(=O)N21 (some centres not stated) 5.1%
CN1CCN(CCNC(=O)Nc2ccccc2[N+](=O)[O-])CC1 4.28%
Cc1cc(F)ccc1S(=O)(=O)Nc1ccc(C(=O)N(C)Cc2ccco2)cc1 12.5%
COc1cccc(-c2cc3nc4c(c(N5CCC6(CC5)OCCO6)n3n2)CCCC4)c1 5.55%
O=S(=O)(N/N=C\c1cccn1-c1ccccc1)c1ccc2ccccc2c1 0.8%
CC(C)OC(=O)c1cc(NC(=O)C2C3CCC(O3)C2C(=O)O)cc(C(=O)OC(C)C)c1 (configuration not stated) -5.36%
CC(C)COP(=O)(c1ccc(N(C)C)cc1)C(Nc1ccccc1)c1cccnc1 (configuration not stated) 5.66%
O=C(Nc1ccccc1Cl)/C(Cl)=C(\Cl)S(=O)c1ccccc1 (configuration not stated) -26.7%
CCC(C)(C)NC(=O)C(c1ccccn1)N(C(=O)c1csnn1)c1ccccc1 (configuration not stated) 2.32%
CCN1CCN(C(=O)C2(NC(=O)Nc3cccc(F)c3)CCCCC2)CC1 -1.86%
CCCCNc1nc2ccccc2nc1NS(=O)(=O)c1cccs1 10.7%
CN(C)c1ccc2c(=O)[nH][nH]c(=O)c2c1 10.1%
CC(C)C[C@H](NC(=O)C1CC(=O)N(c2ccc3c(c2)OCCO3)C1)C(=O)NC1CCCC1 (some centres not stated) 0.18%
COc1ccc(CCNC(=O)COC(=O)C2CC2C)cc1 (configuration not stated) 9.52%
COc1cc(NC(=O)c2ccc(-c3csc(C)n3)cc2)c(OC)cc1Cl 3.93%
COC(=O)c1sc(N)c(C(=O)OC)c1COC(=O)CNS(=O)(=O)c1ccc(C)cc1 3.17%
NC(=O)c1nsc(C(=O)N(CCCN2CCOCC2)C(C(=O)NC2CCCCC2)c2ccc(Cl)cc2)c1N (configuration not stated) -8.01%
O=C(Nc1cccc2ccccc12)c1onc2c1CCCC2 2.73%
FC(F)(F)c1cccc(-c2nc(COc3ccc(Cl)cc3Cl)no2)c1 -1.22%

activation, active:
CC1(C)Cc2c(C#N)c(SCc3nc4ccccc4[nH]3)nc(N3CCOCC3)c2CO1 30.9%
COc1ccc(Nc2ncc(C(=O)N3CCN(c4ccccc4OC)CC3)c3ccccc23)cc1 30.4%
Fc1ccc(N2N=C(c3cccs3)CC2c2ccco2)c(F)c1 (configuration not stated) 40%
COC(=O)Cc1cc(=O)oc2c(C)c(O)ccc12 22.9%
CCOc1ccc2nc(NCCNS(=O)(=O)c3ccccc3)c(C#N)cc2c1 27.3%
CN1CCN(CCCNC(=O)c2ccc(/C=C3\Oc4ccccc4N(Cc4ccc(Cl)cc4)C3=O)cc2)CC1 38.4%
